Laboratory results reported in ChEMBL document CHEMBL1649384, “Synthesis and antiproliferative activity of novel symmetrical alkylthio- and alkylseleno-imidocarbamates” (Eur J Med Chem, 2011).

Assays:
[1] = system: MCF7; assay: Cytotoxicity against human MCF7 cells after 72 hrs by MTT assay; assay type: functional; details: MCF7, 72 h
Summary of the method: (§1)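 Cells seeded per well: Hep-G2 1×10⁴, HT-29 4×10³, K-562 4×10³, MCF-7 1.2×10⁴, MCF-10A 7×10³, PC-3 2×10³. MCF-10A were grown in supplemented MEBM at 37 °C, 5% CO₂. Five concentrations were tested between 0.01 and 100, with 72 h exposure. Formazan was read by A590. GI₅₀ was taken relative to untreated controls, from at least three independent experiments.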

[2] = system: HT-29; assay: Cytotoxicity against human HT-29 cells after 72 hrs by MTT assay; assay type: functional; details: HT-29, 72 h; for CC50: read-out: LC50 (the source's name); summary of the method: as §1
[3] = Cytotoxicity against human MCF10A cells after 72 hrs by MTT assay; assay type: cell-based, MCF-10A; details: for GI50 at 72 h: MCF10A cells; for LC50 / TGI: mcf-10a, 72 h; summary of the method: as §1
[4] = system: K562; assay: Cytotoxicity against human K562 cells after 72 hrs by MTT assay; assay type: functional; details: K562, 72 h; for CC50: read-out: LC50 (the source's name); summary of the method: as §1
[5] = system: HepG2; assay: Cytotoxicity against human HepG2 cells after 72 hrs by MTT assay; assay type: functional; details: HepG2, 72 h; for CC50: read-out: LC50 (the source's name); summary of the method: as §1
[6] = system: HT-29; assay: Cytotoxicity against human HT-29 cells after 72 hrs by CV method; assay type: functional; details: HT-29, 72 h
Summary of the method: (§2)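 Crystal violet check of the MTT data: eight concentrations between 0.01 and 100, with 72 h exposure. Cells were fixed in 4% formaldehyde for at least 20 min, then stained with 0.1% crystal violet for 30 min. GI₅₀ is the concentration halving growth relative to untreated controls.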

[7] = system: PC-3; assay: Cytotoxicity against human PC3 cells after 72 hrs by CV method; assay type: functional; details: PC-3, 72 h; summary of the method: as §2
[8] = system: PC-3; assay: Cytotoxicity against human PC3 cells after 72 hrs by MTT assay; assay type: functional; details: PC-3, 72 h; for CC50: read-out: LC50 (the source's name); summary of the method: as §1

Compound	GI50 [1] [µM]	LC50 [1] [µM]	TGI [1] [µM]	GI50 [2] [µM]	TGI [2] [µM]	CC50 [2] [µM]	GI50 at 72 h [3] [µM]	LC50 [3] [µM]	TGI [3] [µM]	GI50 [4] [µM]	TGI [4] [µM]	CC50 [4] [µM]	GI50 [5] [µM]	TGI [5] [µM]	CC50 [5] [µM]	GI50 [6] [nM]	GI50 [7] [nM]	GI50 [8] [µM]	TGI [8] [µM]	CC50 [8] [µM]
C[Se]/C(=N\C(=O)c1sccc1Cl)NC(=O)c1sccc1Cl	0.3	> 100	31.2	0.0049	> 100	> 100	3.16	7.82	5.49	4.81	28.5	90	0.69	4.02	8.67	5.9	240	0.97	7.03	> 100
C[Se]/C(=N\C(=O)c1ccco1)NC(=O)c1ccco1	0.03	> 100	88.9	5e-05	> 100	> 100	5.94	98.07	40.16	8.78	> 100	> 100	0.76	8.66	> 100	1000	160	0.36	56.7	> 100
C[Se]/C(=N\C(=O)c1cc(-c2ccccc2)nc2ccccc12)NC(=O)c1cc(-c2ccccc2)nc2ccccc12	0.49	> 100	7.52	0.46	90.7	90.7	0.71	76.9	20.05	5.8	30.6	73	4.54	10.1	65.4	850	3720	3.97	40.2	> 100
O=C(/N=C(/NC(=O)c1cc(-c2ccccc2)nc2ccccc12)[Se]Cc1ccccc1)c1cc(-c2ccccc2)nc2ccccc12	8.46	97	45.6	6.07	> 100	> 100	8.46	97.04	45.56	9.06	47.4	88.9	25.8	52.4	78.9			39.3	97.1	> 100
O=C(/N=C(/NC(=O)c1ccco1)[Se]Cc1ccccc1)c1ccco1	8.8	> 100	58	7.19	89.1	89.1	8.8	> 100	57.98	9.53	44.2	80.6	7.65	39.5	76.5			30.5	57.6	84.8
CS/C(=N\C(=O)c1cc(-c2ccccc2)nc2ccccc12)NC(=O)c1cc(-c2ccccc2)nc2ccccc12	43.1	> 100	87.7	23.7	> 100	> 100	0.04	48.81	0.54	34.4	> 100	> 100	6.24	48.1	> 100			7.48	> 100	> 100
O=C(/N=C(/NC(=O)c1ccno1)[Se]Cc1ccccc1)c1ccno1	7.8	> 100	> 100	6.82	> 100	> 100	7.8	> 100	> 100	20	57.3	94.7	9.12	58.9	> 100			53.1	> 100	> 100
O=C(/N=C(/NC(=O)c1ccc2c(c1)OCO2)[Se]Cc1ccccc1)c1ccc2c(c1)OCO2	55.3	> 100	> 100	57.3	> 100	> 100	55.3	> 100	> 100	97.8	> 100	> 100	> 100	> 100	> 100			> 100	> 100	> 100
C[Se]/C(=N\C(=O)c1cc2ccccc2s1)NC(=O)c1cc2ccccc2s1	5.07	80.6	32.7	5.62	> 100	> 100	0.49	73.21	34.65	32.4	61	89.5	9.59	41	73.3			37.2	65.6	94
CS/C(=N\C(=O)c1cnc2ccccc2c1)NC(=O)c1cnc2ccccc2c1	23.9	> 100	> 100	> 100	> 100	> 100	0.5	82.19	42.17	65.8	> 100	> 100	57.6	> 100	> 100			76.3	> 100	> 100
C[Se]/C(=N\C(=O)c1ccno1)NC(=O)c1ccno1	9e-05	> 100	57.5	0.00079	> 100	> 100	2.89	63.94	15.41	0.87	45.6	> 100	0.51	9.35	> 100	4900	30	0.09	39.3	> 100
CS/C(=N\C(=O)c1ccno1)NC(=O)c1ccno1	77.8	> 100	> 100	> 100	> 100	> 100	16.9	> 100	> 100	> 100	> 100	> 100	> 100	> 100	> 100			99.2	> 100	> 100
C[Se]/C(=N\C(=O)c1csc([N+](=O)[O-])c1)NC(=O)c1csc([N+](=O)[O-])c1	0.00076	> 100	28.1	0.00063	> 100	> 100	1.95	7.53	4.74	4.98	> 100	> 100	0.62	1.55	10	7100	110	0.1	7.09	> 100
CS/C(=N\C(=O)c1cccs1)NC(=O)c1cccs1	44.5	> 100	89	77.9	> 100	> 100	19.7	90.5	55.1	72.6	> 100	> 100	> 100	> 100	> 100			39	98.2	> 100
